pIC50: −log10 of the molar value.
Legend:
[1] = target: Lysine-specific demethylase 6A (Homo sapiens, UniProt O15550); assay: Inhibition of human recombinant KDM6A after 120 mins
[2] = Cell cycle arrest in human KYSE-150 cells assessed as increase in G0/G1 phase after 24 hrs by FACS analysis; assay type: functional, cell-based
Method in brief: (§1)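 HeLa or KYSE150 cells (5×10^5) were exposed for 24 h to 10 or 100 μM in RPMI 1640 with 10% FBS, then trypsinized. Cells were fixed in ice-cold 70% ethanol, PBS-washed and stained with propidium iodide (10 μg/mL) plus RNase A (0.2 mg/mL) for 30 min at 25 °C. Phase distribution was read by flow cytometry.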

N2a = assay: Growth inhibition of mouse N2A cells after 48 hrs by MTT assay; assay type: functional
Method in brief: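 Cells were seeded at 5000/well in RPMI 1640 with 10% FBS and allowed to attach overnight, then exposed for 48 h at 37 °C in 5% CO2. MTT was added for 3 h, and the dye was solubilized in HCl–2-propanol and read at 560 nm (reference 750 nm).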

HeLa = assay: Cell cycle arrest in human HeLa cells assessed as reduction in G2/M phase after 24 hrs by FACS analysis; assay type: functional, cell-based
Method in brief: as §1

Chain of Lysine-specific demethylase 6A (O15550 whole entry): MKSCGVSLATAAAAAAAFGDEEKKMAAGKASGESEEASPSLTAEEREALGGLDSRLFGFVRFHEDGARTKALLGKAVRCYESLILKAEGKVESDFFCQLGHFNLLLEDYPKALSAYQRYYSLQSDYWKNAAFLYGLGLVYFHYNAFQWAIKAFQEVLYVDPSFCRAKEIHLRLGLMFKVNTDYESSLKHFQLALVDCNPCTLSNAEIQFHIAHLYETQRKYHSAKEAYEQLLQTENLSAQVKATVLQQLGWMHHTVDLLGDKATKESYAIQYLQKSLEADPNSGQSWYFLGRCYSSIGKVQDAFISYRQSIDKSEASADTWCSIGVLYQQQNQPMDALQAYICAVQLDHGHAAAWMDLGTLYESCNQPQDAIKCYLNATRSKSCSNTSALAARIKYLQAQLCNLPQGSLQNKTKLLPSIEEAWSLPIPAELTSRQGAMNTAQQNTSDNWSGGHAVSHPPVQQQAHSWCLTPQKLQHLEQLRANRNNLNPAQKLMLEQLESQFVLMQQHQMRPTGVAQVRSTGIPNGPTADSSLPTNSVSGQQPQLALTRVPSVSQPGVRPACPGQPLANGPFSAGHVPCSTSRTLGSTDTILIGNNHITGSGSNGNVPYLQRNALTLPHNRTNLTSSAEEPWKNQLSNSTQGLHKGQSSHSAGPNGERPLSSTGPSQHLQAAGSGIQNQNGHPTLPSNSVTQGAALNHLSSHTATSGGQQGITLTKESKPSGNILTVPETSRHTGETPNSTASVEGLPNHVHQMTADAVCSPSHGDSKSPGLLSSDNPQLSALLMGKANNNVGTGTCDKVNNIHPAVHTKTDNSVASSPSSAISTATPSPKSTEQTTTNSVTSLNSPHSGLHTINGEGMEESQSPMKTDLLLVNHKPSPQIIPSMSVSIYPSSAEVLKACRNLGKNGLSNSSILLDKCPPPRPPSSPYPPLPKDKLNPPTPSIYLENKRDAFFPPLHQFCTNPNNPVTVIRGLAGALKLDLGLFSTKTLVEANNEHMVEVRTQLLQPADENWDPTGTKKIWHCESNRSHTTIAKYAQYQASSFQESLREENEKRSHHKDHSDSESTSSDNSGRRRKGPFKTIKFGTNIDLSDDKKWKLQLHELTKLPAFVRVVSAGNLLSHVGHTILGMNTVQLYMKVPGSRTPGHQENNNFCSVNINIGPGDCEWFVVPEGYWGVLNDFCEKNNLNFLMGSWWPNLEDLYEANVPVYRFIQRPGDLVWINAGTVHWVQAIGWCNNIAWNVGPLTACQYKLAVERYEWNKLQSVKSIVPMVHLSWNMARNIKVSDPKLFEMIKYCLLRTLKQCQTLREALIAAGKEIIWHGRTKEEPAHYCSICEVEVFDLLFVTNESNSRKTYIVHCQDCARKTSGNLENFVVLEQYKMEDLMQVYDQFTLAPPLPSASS

pIC50 [1]: < 4.00
Compound: O=C(O)CCN(O)C(=O)CCCCCCCCC1CC1
Activity [2]: Dose-dependent effect | GI50 (N2a): 86 µM | Activity (HeLa): Dose-dependent effect

— ChEMBL document CHEMBL2424657, “Identification of the KDM2/7 histone lysine demethylase subfamily inhibitor and its antiproliferative activity” (J Med Chem, 2013)
